Here are results for twelve compounds from ChEMBL document CHEMBL2016487, “Pyrazolopyrimidines as dual Akt/p70S6K inhibitors” (Bioorg Med Chem Lett, 2012).

In general, IC50 refers to the concentration that gives 50% inhibition. By clearance is commonly meant the rate of elimination divided by the concentration. The low end stands for a low capacity for elimination, the high end for a high capacity for elimination. A word on the Cmax: it is the maximum level reached in the sampled fluid or tissue. As a reminder, the bioavailability is the share of a dose that reaches the circulation, judged against a reference dose that is usually intravenous. A low value points to poor availability. The half-life is how long it takes for the measured level to halve. A higher half-life goes with slow decline. The term Vd denotes the apparent volume that relates the amount in the body to the concentration in plasma or blood. The low end stands for confinement near the circulation, the high end for extensive tissue distribution.

Data set [1] addresses T1, Ribosomal protein S6 kinase beta-1 (Homo sapiens, UniProt P23443). Briefly: Inhibition of p70S6K-mediated ribosomal protein S6 phosphorylation in human A549 cells after 3 hrs by chemiluminescence assay. Format: cell-based. The procedure, abridged:
(§1)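 A549 or PC-3 cells seeded at 7.5 × 10³ cells/well in DMEM with heat-inactivated 10% FBS, 1% penicillin–streptomycin, 1% non-essential amino acids, grown 48 h at 37 °C, 5% CO₂. Treated 3 h with compound at 1.2–300 nM, triplicate, 0.2% DMSO final. Fixed in 4% formaldehyde, blocked, probed with anti-phospho-S6 (Ser240/244) and anti-total-S6 overnight at 4 °C, chemiluminescent read-out.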

Data set [2] deals with T2, RAC-alpha serine/threonine-protein kinase (Homo sapiens, UniProt P31749). Briefly: Inhibition of AKT1 after 3 hrs by luciferase based chemiluminescence assay.
Data set [3] has as its target T2, RAC-alpha serine/threonine-protein kinase. Briefly: Inhibition of AKT1-mediated GSK3beta phosphorylation in human PC3 cells after 3 hrs by chemiluminescence assay. Format: cell-based, PC-3. The procedure, abridged:
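PC-3 cells seeded at 7.5 × 10³ cells/well, grown 24 h, then serum-starved 24 h. Compound treatment 3 h in triplicate (0.2% DMSO final), followed by 100 ng/ml IGF1 for 30 min. Fixed and processed as a cell ELISA using anti-phospho-GSK3β (S9) and anti-total-GSK3β antibodies, chemiluminescent read-out.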

The target of data set [4] is T1, Ribosomal protein S6 kinase beta-1. Briefly: Inhibition of p70S6K after 3 hrs by luciferase based chemiluminescence assay.
The nature of data set [5]: Drug metabolism in mouse liver microsomes at 15 uM after 30 mins. Format: ADME, Microsome. The settings on record: read-out: Drug metabolism. The procedure, abridged:
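Mouse liver microsomes at 0.5 mg/mL, incubated 30 min with compound at 15 µM; value reported as % conversion.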
(In general: Microsomes from liver hold many membrane-bound enzymes, among them those of drug oxidation.)

The target in data set [6] is T1, Ribosomal protein S6 kinase beta-1. Briefly: Inhibition of p70S6K-mediated ribosomal protein S6 phosphorylation in human PC3 cells after 3 hrs by chemiluminescence assay. The data set is classed as cell-based, PC-3. The procedure, abridged:
as §1

The test system of data set [7] is PC-3. Briefly: Anticancer activity against human PC3 prostate tumor cell xenografted model at 100 mg/kg, po qd for 15 days. The data set is classed as functional. The settings on record: PC-3, 360 h, read-out: TGI. On the technique in general: In xenograft studies the graft and the host belong to different species.
A short description of data set [8]: Clearance in rat at 5 mg/kg. Format: ADME, organism-based. The arrangement: dose 5 mg/kg. Particulars: in vivo.
The test system of data set [9] is Rattus norvegicus. Briefly: Dose normalized AUC in rat at 5 mg/kg, iv. Format: ADME, organism-based. The arrangement: dose 5 mg/kg, route intravenous. The settings on record: in vivo.
Data set [10] is described as follows: Cmax in rat at 5 mg/kg, iv. The data set is classed as ADME, organism-based. The arrangement: dose 5 mg/kg, route intravenous. The settings on record: in vivo.
Data set [11] can be described thus: Oral bioavailability in rat at 5 mg/kg. The settings on record: in vivo. The data set is classed as ADME, organism-based.
A short description of data set [12]: Cmax in rat at 5 mg/kg, po. Format: ADME, organism-based. The arrangement: dose 5 mg/kg, route oral. Particulars: in vivo.
Data set [13] deals with Rattus norvegicus. Briefly: Dose normalized AUC in rat at 5 mg/kg, po. Particulars: in vivo. The arrangement: dose 5 mg/kg, route oral. The data set is classed as ADME, organism-based.
A short description of data set [14]: Half life in rat at 5 mg/kg, po. Format: ADME, organism-based. Details: dose 5 mg/kg, route oral. The settings on record: in vivo.
Data set [15] can be described thus: Plasma concentration in mouse at 100 mg/kg after 4 hrs. The data set is classed as ADME, organism-based. Details: dose 100 mg/kg. The procedure, abridged: (§2)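 Mouse plasma levels measured 1 and 4 h after a 100 mg/kg dose.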
Data set [16] can be described thus: Volume of distribution in rat at 5 mg/kg. Format: ADME, organism-based. The arrangement: dose 5 mg/kg. The settings on record: in vivo.
Data set [17] is described as follows: Half life in rat at 5 mg/kg, iv. The data set is classed as ADME, organism-based. Details: dose 5 mg/kg, route intravenous. The settings on record: in vivo.
Data set [18] can be described thus: Plasma concentration in mouse at 100 mg/kg after 1 hr. The data set is classed as ADME, organism-based. The arrangement: dose 100 mg/kg. The procedure, abridged: as §2
Data set [19] can be described thus: Volume of distribution in rat at 2.5 mg/kg. The data set is classed as ADME, organism-based. Details: dose 2.5 mg/kg. Particulars: in vivo.
Data set [20] is described as follows: Half life in rat at 2.5 mg/kg, po. The data set is classed as ADME, organism-based. The arrangement: dose 2.5 mg/kg, route oral. The settings on record: in vivo.
Data set [21] is described as follows: Half life in rat at 2.5 mg/kg, iv. The arrangement: dose 2.5 mg/kg, route intravenous. Format: ADME, organism-based. Particulars: in vivo.
The nature of data set [22]: Oral bioavailability in rat at 2.5 mg/kg. Format: ADME, organism-based. The settings on record: in vivo.
Data set [23] can be described thus: Clearance in rat at 2.5 mg/kg. The data set is classed as ADME, organism-based. The arrangement: dose 2.5 mg/kg. The settings on record: in vivo.
Data set [24] in a line: Cmax in rat at 2.5 mg/kg, po. Format: ADME, organism-based. The arrangement: dose 2.5 mg/kg, route oral. The settings on record: in vivo.
Data set [25] concerns Rattus norvegicus. Briefly: Dose normalized AUC in rat at 2.5 mg/kg, iv. Format: ADME, organism-based. The arrangement: dose 2.5 mg/kg, route intravenous. The settings on record: in vivo.
Data set [26] relates to Rattus norvegicus. Briefly: Dose normalized AUC in rat at 2.5 mg/kg, po. Format: ADME, organism-based. Details: dose 2.5 mg/kg, route oral. The settings on record: in vivo.
A short description of data set [27]: Cmax in rat at 2.5 mg/kg, iv. Format: ADME, organism-based. The arrangement: dose 2.5 mg/kg, route intravenous. Particulars: in vivo.
The nature of data set [28]: Plasma concentration in mouse at 30 mg/kg after 4 hrs. The data set is classed as ADME, organism-based. The arrangement: dose 30 mg/kg.

T2 sequence (P31749 whole entry): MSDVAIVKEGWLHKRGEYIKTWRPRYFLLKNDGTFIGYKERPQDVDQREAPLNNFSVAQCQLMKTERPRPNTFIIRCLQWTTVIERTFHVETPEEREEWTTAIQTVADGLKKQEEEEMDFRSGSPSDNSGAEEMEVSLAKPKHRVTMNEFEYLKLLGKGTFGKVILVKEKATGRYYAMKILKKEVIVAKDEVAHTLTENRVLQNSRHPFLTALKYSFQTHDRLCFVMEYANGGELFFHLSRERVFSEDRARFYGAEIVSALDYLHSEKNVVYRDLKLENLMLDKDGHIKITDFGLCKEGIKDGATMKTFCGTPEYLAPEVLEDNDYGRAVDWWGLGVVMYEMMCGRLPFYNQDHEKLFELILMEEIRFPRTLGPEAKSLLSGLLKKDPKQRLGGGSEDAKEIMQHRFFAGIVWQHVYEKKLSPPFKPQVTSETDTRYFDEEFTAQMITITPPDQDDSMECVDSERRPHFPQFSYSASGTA
T1 sequence (P23443 whole entry): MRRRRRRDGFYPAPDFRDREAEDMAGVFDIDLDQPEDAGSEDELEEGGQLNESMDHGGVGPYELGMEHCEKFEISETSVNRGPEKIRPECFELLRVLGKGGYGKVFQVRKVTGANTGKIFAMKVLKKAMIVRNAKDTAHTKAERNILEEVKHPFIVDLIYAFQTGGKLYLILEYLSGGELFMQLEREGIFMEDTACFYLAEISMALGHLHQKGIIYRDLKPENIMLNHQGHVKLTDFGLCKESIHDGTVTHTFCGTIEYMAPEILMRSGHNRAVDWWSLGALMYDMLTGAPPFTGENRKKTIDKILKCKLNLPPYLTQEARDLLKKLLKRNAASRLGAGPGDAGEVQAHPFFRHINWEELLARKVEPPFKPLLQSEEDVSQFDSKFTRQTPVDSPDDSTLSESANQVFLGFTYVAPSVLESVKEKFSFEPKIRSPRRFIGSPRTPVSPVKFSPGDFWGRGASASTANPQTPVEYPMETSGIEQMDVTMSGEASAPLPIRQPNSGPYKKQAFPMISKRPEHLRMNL

With `CCc1n[nH]c2ncnc(N3CCN(c4cc(Cl)cc(NCCN5CCCC5)c4C)CC3)c12`, the IC50 amounted to 80 nM in [1]; 434 nM in data set [2]; 3590 nM in data set [3]; 3 nM in data set [4]; 832 nM in [6]. For the same compound, in data set [5], the metabolised at 0.5 h, 15 µM worked out at 18%.

In the case of `CCc1n[nH]c2ncnc(N3CCN(c4cc(Cl)cc(NCCN(C)C)c4C)CC3)c12`, the IC50 in data set [1] turned out to be 45 nM; in data set [3], 9030 nM; in [4], 2 nM; in [6], 211 nM. Further, the inhibition in vivo at 100 mg/kg in data set [7] was determined as 49%. In addition, the metabolised at 0.5 h, 15 µM in data set [5] was 29%.

Regarding `Cc1c(NCCN(C)C)cc(Cl)cc1N1CCN(c2ncnc3[nH]nc(Br)c23)CC1`, the IC50 is 43 nM in data set [1], 4280 nM in data set [3], 2 nM in data set [4] and 141 nM in [6]. In addition, in data set [5], the metabolised at 0.5 h, 15 µM is 50%.

As for `Cc1c(NCCN2CCCC2)cc(Cl)cc1N1CCN(c2ncnc3[nH]nc(Br)c23)CC1`, the IC50 came out at 94 nM in [1]; 42 nM in data set [2]; 1270 nM in data set [3]; 2 nM in [4]; 446 nM in [6]. The metabolised at 0.5 h, 15 µM in data set [5] stood at 19%.

In the case of `CCOc1cc(NCCN2CCCC2)c(C)c(N2CCN(c3ncnc4[nH]nc(Br)c34)CC2)c1`, the IC50 was determined as 197 nM in data set [1], 56 nM in data set [2], 9070 nM in data set [3] and 2 nM in data set [4].

In data set [8], `Cc1c(NCCN2CCCC2)cc(OCC(C)C)cc1N1CCN(c2ncnc3[nH]nc(Br)c23)CC1` showed a clearance of 79.5 mL/min/kg. Further, the IC50 in data set [1] was 37 nM; in data set [2], 9 nM; in data set [3] it was 700 nM; in data set [4] it was 1 nM; in data set [6] it was 214 nM. Moreover, the AUC/dose in data set [9] worked out at 0.35 µM·kg·h/mg; in data set [13] it was 0.05 µM·kg·h/mg. Further, the Cmax worked out at 1150 nM in [10] and 70 nM in data set [12]. Besides, the bioavailability in data set [11] stood at 13%. Besides, the half-life in data set [14] is 1.7 h; in [17], 2.5 h. This compound gave a concentration at 4 h in [15] of 1300 nM. Moreover, in [16], the Vd is 14.7 L/kg. For the same compound, in [18], the concentration at 1 h is 1200 nM.

In the case of `Cc1c(NCCN2CCCC2)cc(C(=O)Nc2ccccc2)cc1N1CCN(c2ncnc3[nH]nc(Br)c23)CC1`, the 50% inhibitory concentration (IC50) in data set [1] was found to be 14 nM; in [2], 13 nM; in [3], 7810 nM; in data set [4], 1 nM; in [6] it was 190 nM.

Compound `Cc1c(NCCN2CCCC2)cc(COCC(F)(F)F)cc1N1CCN(c2ncnc3[nH]nc(Br)c23)CC1` had a Vd in data set [19] of 9.7 L/kg. Besides, the IC50 in data set [1] was 17 nM; in data set [2], 8 nM; in data set [3], 730 nM; in data set [4] it was 2 nM; in data set [6], 66 nM. Also, the half-life in [20] is 1.4 h; in data set [21], 2.1 h. For the same compound, the bioavailability in [22] was found to be 11%. The compound further had a clearance in data set [23] of 63.5 mL/min/kg. The values for the Cmax in [24] and in data set [27] were 20 nM and 390 nM, respectively. The concentration at 4 h in data set [15] is 1200 nM. Further, the AUC/dose in data set [25] was 0.43 µM·kg·h/mg; in [26], 0.05 µM·kg·h/mg. Besides, in [18], the concentration at 1 h amounted to 1200 nM.

In the case of `Cc1c(NCCN2CCCC2)cc(CCC(C)(C)C)cc1N1CCN(c2ncnc3[nH]nc(Br)c23)CC1`, the IC50 came out at 116 nM in data set [1]; 7 nM in data set [2]; 1980 nM in data set [3]; 2 nM in [4]; 203 nM in data set [6].

In data set [19], `Cc1noc(-c2cc(NCCN3CCCC3)c(C)c(N3CCN(c4ncnc5[nH]nc(Br)c45)CC3)c2)n1` came in with a Vd of 14.2 L/kg. The IC50 came to 13 nM in data set [1]; 6 nM in data set [2]; 665 nM in data set [3]; 1 nM in data set [4]; 47 nM in [6]. Also, the half-life is 2.9 h in data set [20] and 2.4 h in [21]. This compound came in with a concentration at 4 h in data set [28] of 100 nM. The compound further had a bioavailability in [22] of 10%. Also, in data set [23], the clearance was 73 mL/min/kg. The highest concentration (Cmax) in data set [24] came out at 10 nM; in data set [27], 370 nM. Also, the values for the AUC/dose in [25] and in data set [26] were 0.45 µM·kg·h/mg and 0.05 µM·kg·h/mg, respectively. Further, the concentration at 1 h in data set [18] stood at 300 nM.

As for `COC(=O)c1cc(NCCN2CCCC2)c(C)c(N2CCN(c3ncnc4[nH]nc(Br)c34)CC2)c1`, the IC50 in data set [1] stood at 44 nM; in [2], 5 nM; in [3], 1840 nM; in [4] it was 2 nM; in data set [6] it was 52 nM.

On to `CCC(=O)c1cc(NCCN2CCCC2)c(C)c(N2CCN(c3ncnc4[nH]nc(Br)c34)CC2)c1`, for which, in data set [8], the clearance is 49 mL/min/kg. In addition, the IC50 in [1] is 18 nM; in data set [2], 5 nM; in [3] it was 976 nM; in [4], 1 nM; in data set [6], 25 nM. In addition, the AUC/dose was found to be 0.56 µM·kg·h/mg in data set [9] and 0.15 µM·kg·h/mg in data set [13]. Moreover, the Cmax in data set [10] came out at 1440 nM; in [12], 140 nM. The same compound registered a bioavailability in [11] of 28%. The half-life in data set [14] was 2.9 h; in [17] it was 3.1 h. Further, the concentration at 4 h in data set [15] is 2000 nM. The Vd in data set [16] came to 10.5 L/kg. Also, the concentration at 1 h in [18] is 2000 nM.
